# Test results published in ChEMBL document CHEMBL1149565, “Identification of a novel series of benzimidazoles as potent and selective antagonists of the human melanocortin-4 receptor” (Bioorg Med Chem Lett, 2007).
# The source made the active and inactive calls. The calls are words filed in the database; no cut-off is given here.
# Tests used:
# [1] = target: Melanocortin receptor 5 (Homo sapiens, UniProt P33032); experiment: Displacement of [125I]NDP-alphaMSH from human melanocortin 5 receptor expressed in CHOK1 cells; assay type: cell-based, CHO-K1
# Procedure, shortened: (§1)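 Membranes from CHO-K1 cells stably expressing human MC1, MC3, MC4 or MC5 receptor, 1–10 µg protein/well, in 50 mM Tris-HCl pH 7.4 with 0.2% BSA, 5 mM MgCl2, 1 mM CaCl2, 0.1 mg/mL bacitracin. Incubated with increasing test compound and 0.1–0.3 nM [125I]NDP-α-MSH, 90–120 min at 37 °C depending on subtype. Filtration on PEI-presoaked GF/C filters, cold buffer washes, radioactivity counted; nonlinear regression; three independent measurements.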
# [2] = target: Melanocyte-stimulating hormone receptor (Homo sapiens, UniProt Q01726); experiment: Displacement of [125I]NDP-alphaMSH from human melanocortin 1 receptor expressed in CHOK1 cells; assay type: cell-based, CHO-K1; procedure, shortened: as §1
# [3] = target: T1, Melanocortin receptor 4 (Homo sapiens, UniProt P32245); experiment: Agonist activity at human melanocortin 4 receptor expressed in CHOK1 cells assessed as stimulation of cAMP production at 10 uM; assay type: functional, cell-based; conditions: CHO-K1
# Procedure, shortened: (§2)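 CHO-K1 cells stably expressing human MC4 receptor, suspended in RPMI 1640 with 0.5 mM IBMX and 0.2% protein cocktail, 7000 cells/well on anti-cAMP antibody-coated electrode plates. NDP-α-MSH concentration–response run with increasing test compound concentrations (agonist check at 10 µM alone), 40 min at 37 °C. Cells lysed, 2.5 nM ruthenium-labelled cAMP added, 90 min, then electrochemiluminescence read-out. Nonlinear regression; KB by Schild regression, logarithmic mean of three independent measurements.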
# [4] = target: Melanocortin receptor 3 (Homo sapiens, UniProt P41968); experiment: Displacement of [125I]NDP-alphaMSH from human melanocortin 3 receptor expressed in CHOK1 cells; assay type: cell-based, CHO-K1; procedure, shortened: as §1
# [5] = target: T1, Melanocortin receptor 4; experiment: Antagonist activity at human melanocortin 4 receptor expressed in CHOK1 cells assessed as inhibition of NDP-alpha-MSH-stimulated cAMP production; assay type: functional, cell-based; conditions: CHO-K1; procedure, shortened: as §2
# [6] = target: Melanocortin receptor (M3 and M4) (Homo sapiens) (UniProt P32245+P41968); experiment: Selectivity for human MC4R over human MC3R; assay type: protein assay
# [7] = target: T1, Melanocortin receptor 4; experiment: Displacement of [125I]NDP-alphaMSH from human melanocortin 4 receptor expressed in CHOK1 cells; assay type: cell-based, CHO-K1; procedure, shortened: as §1
# [8] = Ratio of drug level in brain to blood in Sprague-Dawley rat at 4.5 umol/kg, iv; assay type: ADME, tissue-based; conditions: read-out: Ratio AUC
# Procedure, shortened: (§3)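 Fed male Sprague–Dawley rats, three per time point, given 4.5 µmol/kg intravenously via penile vein in 1 ml/kg 10% DMA/90% propanediol. Under deep isoflurane anaesthesia, blood taken from vena cava at 1, 15, 30, 60, 90 and 120 min, centrifuged 2000g, 15 min, 4 °C. Plasma and brain levels measured; brain/blood ratio from AUC.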
# [9] = Half life in Sprague-Dawley rat at 4.5 umol/kg, iv; assay type: ADME, organism-based; conditions: in vivo; procedure, shortened: as §3
# Chain of Melanocyte-stimulating hormone receptor (Q01726 whole entry): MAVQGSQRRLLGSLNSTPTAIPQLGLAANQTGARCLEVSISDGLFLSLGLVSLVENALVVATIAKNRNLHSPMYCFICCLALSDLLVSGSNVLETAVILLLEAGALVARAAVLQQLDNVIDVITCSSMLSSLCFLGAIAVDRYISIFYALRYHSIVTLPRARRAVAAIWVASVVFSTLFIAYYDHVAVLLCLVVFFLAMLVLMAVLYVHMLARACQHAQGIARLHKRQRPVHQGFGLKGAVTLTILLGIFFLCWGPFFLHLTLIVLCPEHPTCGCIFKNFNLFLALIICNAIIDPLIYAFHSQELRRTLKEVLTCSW
# Chain of Melanocortin receptor 3 (P41968 whole entry): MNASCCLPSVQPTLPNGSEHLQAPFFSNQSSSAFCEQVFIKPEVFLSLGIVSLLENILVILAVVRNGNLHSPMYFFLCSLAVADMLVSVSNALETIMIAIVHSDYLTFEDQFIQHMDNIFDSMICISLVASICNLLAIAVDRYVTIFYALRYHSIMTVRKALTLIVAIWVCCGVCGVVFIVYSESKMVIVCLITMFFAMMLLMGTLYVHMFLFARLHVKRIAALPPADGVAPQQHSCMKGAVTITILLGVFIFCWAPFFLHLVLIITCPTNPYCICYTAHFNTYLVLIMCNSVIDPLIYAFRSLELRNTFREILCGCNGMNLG
# T1 sequence (P32245 whole entry): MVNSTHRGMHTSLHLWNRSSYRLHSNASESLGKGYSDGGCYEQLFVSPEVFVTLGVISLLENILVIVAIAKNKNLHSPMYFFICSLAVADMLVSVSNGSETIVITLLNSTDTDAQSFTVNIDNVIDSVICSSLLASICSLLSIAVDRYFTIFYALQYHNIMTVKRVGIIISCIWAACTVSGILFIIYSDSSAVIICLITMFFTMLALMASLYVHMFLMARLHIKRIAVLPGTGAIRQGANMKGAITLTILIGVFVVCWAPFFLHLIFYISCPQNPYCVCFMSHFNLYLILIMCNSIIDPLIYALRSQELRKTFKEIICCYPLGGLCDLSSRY
# Chain of Melanocortin receptor 5 (P33032 whole entry): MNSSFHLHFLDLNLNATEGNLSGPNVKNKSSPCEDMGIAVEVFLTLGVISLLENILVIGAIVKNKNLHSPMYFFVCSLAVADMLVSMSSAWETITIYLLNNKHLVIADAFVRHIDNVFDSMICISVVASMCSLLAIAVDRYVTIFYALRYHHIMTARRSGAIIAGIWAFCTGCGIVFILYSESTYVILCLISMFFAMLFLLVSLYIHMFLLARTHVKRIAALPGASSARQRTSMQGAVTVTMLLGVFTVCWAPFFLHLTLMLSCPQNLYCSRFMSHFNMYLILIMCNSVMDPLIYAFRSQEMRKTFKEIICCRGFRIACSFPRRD
compound,measurement,setting,value
COc1ccc(C(=O)c2nc3ccc(C(=O)N(CCC(C)C)CCC(C)C)cc3n2CCCN2CCCCC2)cc1,Ki,[1],1600 nM
same,Ki,[2],7.5 µM
same,Activity,[3],inactive
same,Ki,[4],540 nM
same,Kb,[5],44 nM
same,Fold change,[6],40
same,Ki,[7]; read-out: Ki,0.96 nM
CC(C)CCN(CCC(C)C)C(=O)c1ccc2nc(-c3cn(C)c4ccccc34)n(CCCN3CCCCC3)c2c1,Ki,[7]; read-out: Ki,3.2 nM
COc1ccc(Nc2nc3ccc(C(=O)N(CCC(C)C)CCC(C)C)cc3n2CCCN2CCCCC2)cc1,Ki,[7]; read-out: Ki,5 nM
CC(=O)c1ccc(Cc2nc3ccc(C(=O)N(CCC(C)C)CCC(C)C)cc3n2CCCN2CCCCC2)cc1,Ki,[1],5900 nM
same,Ki,[2],> 10 µM
same,Activity,[3],inactive
same,Ki,[4],4500 nM
same,Kb,[5],14 nM
same,Ki,[7]; read-out: Ki,3.9 nM
CC(C)CCN(CCC(C)C)C(=O)c1ccc2nc(Nc3ccccc3)n(CCCN3CCCCC3)c2c1,Ki,[7]; read-out: Ki,7.3 nM
CC(=O)c1ccc(Nc2nc3ccc(C(=O)N(CCC(C)C)CCC(C)C)cc3n2CCCN2CCCCC2)cc1,Kp,[8],2.9
same,Ki,[1],2200 nM
same,Ki,[2],5.2 µM
same,Activity,[3],inactive
same,Ki,[4],400 nM
same,Kb,[5],77 nM
same,half-life,[9],300 min
same,Ki,[7]; read-out: Ki,2 nM
CC(C)CCN(CCC(C)C)C(=O)c1ccc2nc(Nc3ccc(F)cc3)n(CCCN3CCCCC3)c2c1,Ki,[7]; read-out: Ki,8.3 nM
CC(=O)c1ccccc1Nc1nc2ccc(C(=O)N(CCC(C)C)CCC(C)C)cc2n1CCCN1CCCCC1,Ki,[7]; read-out: Ki,110 nM
COc1ccc(-c2nc3ccc(C(=O)N(CCC(C)C)CCC(C)C)cc3n2CCCN2CCCCC2)cc1,Ki,[7]; read-out: Ki,37 nM
COC(=O)c1ccc(-c2nc3ccc(C(=O)N(CCC(C)C)CCC(C)C)cc3n2CCCN2CCCCC2)cc1,Ki,[7]; read-out: Ki,45 nM
CC(C)CCN(CCC(C)C)C(=O)c1ccc2nc(Nc3cccc4[nH]ccc34)n(CCCN3CCCCC3)c2c1,Ki,[7]; read-out: Ki,14 nM
CC(C)CCN(CCC(C)C)C(=O)c1ccc2nc(Nc3ccsc3)n(CCCN3CCCCC3)c2c1,Ki,[7]; read-out: Ki,33 nM
CC(C)CCN(CCC(C)C)C(=O)c1ccc2nc(Nc3ccc(N4CCCCC4)cc3)n(CCCN3CCCCC3)c2c1,Ki,[7]; read-out: Ki,9.7 nM
CC(=O)c1ccc(Nc2nc3ccc(C(=O)N(CCC(C)C)CCC(C)C)cc3n2CCN)cc1,Ki,[7]; read-out: Ki,220 nM
CC(=O)c1ccc(Nc2nc3ccc(C(=O)N(CCC(C)C)CCC(C)C)cc3n2CCCCN)cc1,Ki,[7]; read-out: Ki,130 nM
CC(C)CCN(CCC(C)C)C(=O)c1ccc2nc(Nc3ccc(C(N)=O)cc3)n(CCCN3CCCCC3)c2c1,Ki,[7]; read-out: Ki,6.5 nM
CC(C)CCN(CCC(C)C)C(=O)c1ccc2nc(Nc3cccnc3)n(CCCN3CCCCC3)c2c1,Ki,[7]; read-out: Ki,4.2 nM
CNCCCn1c(Nc2ccc(C(C)=O)cc2)nc2ccc(C(=O)N(CCC(C)C)CCC(C)C)cc21,Ki,[7]; read-out: Ki,51 nM
CC(=O)c1ccc(Nc2nc3ccc(C(=O)N(CCC(C)C)CCC(C)C)cc3n2CCCN(C)C)cc1,Ki,[7]; read-out: Ki,12 nM
CC(=O)c1ccc(Nc2nc3ccc(C(=O)N(CCC(C)C)CCC(C)C)cc3n2CCCN)cc1,Ki,[7]; read-out: Ki,60 nM
COC(=O)c1ccc(Nc2nc3ccc(C(=O)N(CCC(C)C)CCC(C)C)cc3n2CCCN2CCCCC2)cc1,Ki,[7]; read-out: Ki,0.9 nM
CCC(=O)c1ccc(Nc2nc3ccc(C(=O)N(CCC(C)C)CCC(C)C)cc3n2CCCN2CCCCC2)cc1,Ki,[7]; read-out: Ki,2.7 nM
CC(C)CCN(CCC(C)C)C(=O)c1ccc2nc(-c3cc4ccccc4s3)n(CCCN3CCCCC3)c2c1,Ki,[7]; read-out: Ki,2.9 nM
CCCCN(CCCC)C(=O)c1ccc2nc(Nc3cc(OC)c(OC)c(OC)c3)n(CCCN)c2c1,Ki,[7]; read-out: Ki,1000 nM
CC(=O)c1ccc(Nc2nc3ccc(C(=O)N(CCC(C)C)CCC(C)C)cc3n2CCCN2CCCC2)cc1,Ki,[7]; read-out: Ki,4.9 nM
COc1cc(Nc2nc3ccc(C(=O)N(CCC(C)C)CCC(C)C)cc3n2CCCN)cc(OC)c1OC,Ki,[7]; read-out: Ki,420 nM
CC(=O)c1ccc(Nc2nc3ccc(C(=O)N(CCC(C)C)CCC(C)C)cc3n2CCCN2CCN(C)CC2)cc1,Ki,[7]; read-out: Ki,45 nM
CC(=O)c1ccc(Nc2nc3ccc(C(=O)N(CCC(C)C)CCC(C)C)cc3n2CCCN2CCOCC2)cc1,Ki,[7]; read-out: Ki,33 nM
CC(C)CCN(CCC(C)C)C(=O)c1ccc2nc(-c3c[nH]c4ccccc34)n(CCCN3CCCCC3)c2c1,Ki,[7]; read-out: Ki,7 nM
CC(C)CCN(CCC(C)C)C(=O)c1ccc2nc(Nc3ccc(-c4ccccc4)cc3)n(CCCN3CCCCC3)c2c1,Ki,[7]; read-out: Ki,5.2 nM
CC(=O)NCCNc1nc2ccc(C(=O)N(CCC(C)C)CCC(C)C)cc2n1CCCN1CCCCC1,Ki,[7]; read-out: Ki,31 nM
CC(C)CCN(CCC(C)C)C(=O)c1ccc2nc(Nc3ccc(Br)cc3)n(CCCN3CCCCC3)c2c1,Ki,[7]; read-out: Ki,7.5 nM
CCN(CC)CCCn1c(Nc2ccc(C(C)=O)cc2)nc2ccc(C(=O)N(CCC(C)C)CCC(C)C)cc21,Ki,[7]; read-out: Ki,7.9 nM
CC(C)CCN(CCC(C)C)C(=O)c1ccc2nc(Nc3ccc([N+](=O)[O-])cc3)n(CCCN3CCCCC3)c2c1,Ki,[7]; read-out: Ki,2.2 nM
CC(=O)c1ccc(Nc2nc3ccc(C(=O)N(CCC(C)C)CCC(C)C)cc3n2C2CCN(C)CC2)cc1,Ki,[7]; read-out: Ki,50 nM
CC(=O)c1ccc(Nc2nc3ccc(C(=O)N(CC(C)C)CC(C)C)cc3n2CCCN)cc1,Ki,[7]; read-out: Ki,770 nM
CC(=O)Nc1ccc(Nc2nc3ccc(C(=O)N(CCC(C)C)CCC(C)C)cc3n2CCCN2CCCCC2)cc1,Ki,[7]; read-out: Ki,3.7 nM
CC(C)CCN(CCC(C)C)C(=O)c1ccc2nc(Nc3ccc(Cl)cc3)n(CCCN3CCCCC3)c2c1,Ki,[7]; read-out: Ki,8.8 nM
CC(C)CCN(CCC(C)C)C(=O)c1ccc2nc(Nc3ccc(C(=O)c4ccccc4)cc3)n(CCCN3CCCCC3)c2c1,Ki,[7]; read-out: Ki,1.7 nM
COc1ccc(Cc2nc3ccc(C(=O)N(CCC(C)C)CCC(C)C)cc3n2CCCN2CCCCC2)cc1,Ki,[7]; read-out: Ki,28 nM
CCCCCN(CCCCC)C(=O)c1ccc2nc(Nc3cc(OC)c(OC)c(OC)c3)n(CCCN)c2c1,Ki,[7]; read-out: Ki,640 nM
COCCNc1nc2ccc(C(=O)N(CCC(C)C)CCC(C)C)cc2n1CCCN1CCCCC1,Ki,[7]; read-out: Ki,78 nM
CCCN(CCC)C(=O)c1ccc2nc(Nc3cc(OC)c(OC)c(OC)c3)n(CCCN)c2c1,Ki,[7]; read-out: Ki,17000 nM
same,Ki,[7]; read-out: Log Ki (converted),17800 nM
CC(=O)c1ccc(-c2nc3ccc(C(=O)N(CCC(C)C)CCC(C)C)cc3n2CCCN2CCCCC2)cc1,Ki,[7]; read-out: Ki,20 nM
CNC(=O)c1ccc(Nc2nc3ccc(C(=O)N(CCC(C)C)CCC(C)C)cc3n2CCCN2CCCCC2)cc1,Ki,[1],880 nM
same,Ki,[2],9.3 µM
same,Activity,[3],inactive
same,Ki,[4],130 nM
same,Kb,[5],3.2 nM
same,Fold change,[6],40
same,Ki,[7]; read-out: Ki,3.3 nM
CC(=O)c1ccc(Nc2nc3ccc(C(=O)N(CCC(C)C)CCC(C)C)cc3n2CCCNC(=O)OC(C)(C)C)cc1,Ki,[7]; read-out: Ki,> 10000 nM
same,Ki,[7]; read-out: Log Ki (converted),85100 nM
CC(C)CCN(CCC(C)C)C(=O)c1ccc2nc(NCc3ccccc3)n(CCCN3CCCCC3)c2c1,Ki,[7]; read-out: Ki,18 nM
CC(=O)c1ccc(Nc2nc3ccc(C(=O)N(CCC(C)C)CCC(C)C)cc3n2CC(C)(C)CN(C)C)cc1,Ki,[7]; read-out: Ki,730 nM
CC(=O)c1ccc(Nc2nc3ccc(C(=O)N(CCC(C)C)CCC(C)C)cc3n2CCCO)cc1,Ki,[7]; read-out: Ki,2300 nM
CC(=O)c1ccc(CNc2nc3ccc(C(=O)N(CCC(C)C)CCC(C)C)cc3n2CCCN2CCCCC2)cc1,Ki,[7]; read-out: Ki,5.8 nM
CC(C)CCN(CCC(C)C)C(=O)c1ccc2nc(Nc3ccc(Oc4ccccc4)cc3)n(CCCN3CCCCC3)c2c1,Ki,[7]; read-out: Ki,2.1 nM
CC(=O)c1cccc(Nc2nc3ccc(C(=O)N(CCC(C)C)CCC(C)C)cc3n2CCCN2CCCCC2)c1,Ki,[7]; read-out: Ki,4.5 nM
COc1cc(Nc2nc3ccc(C(=O)N(CC(C)C)CC(C)C)cc3n2CCCN)cc(OC)c1OC,Ki,[7]; read-out: Ki,11000 nM
same,Ki,[7]; read-out: Log Ki (converted),11700 nM
